Measurements as given in ChEMBL document CHEMBL1142288, “Synthesis and biological evaluation of pyrroloiminoquinone derivatives” (Bioorg Med Chem, 2008).
Calls of active or inactive are those of the source. No cut-off for these calls is given here.

Experiments:
[1] = test system: HL-60; test: Antiproliferative activity against human HL60 cells after 72 hrs by trypan blue test; type: functional, cell-based; conditions: HL-60, 72 h
How it was run: (§1)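 HeLa (Ham's F-12, 10% heat-inactivated FCS) or HL-60 (RPMI 1640, 15% heat-inactivated FCS), both with penicillin/streptomycin/amphotericin; 4 · 10⁴ cells/well seeded in duplicate, 72 h drug exposure. Viability by Trypan blue; IC50 = concentration giving 50% reduction in cell number versus untreated controls.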

[2] = test system: HeLa; test: Antiproliferative activity against human HeLa cells after 72 hrs by trypan blue test; type: functional, cell-based; how it was run: as §1
[3] = test system: NCI-H460; test: Antiproliferative activity against human NCI-H460 cells after 72 hrs; conditions: NCI-H460, 72 h
[4] = species on record: Homo sapiens; test: Inhibition of human recombinant topoisomerase 2 assessed as relaxation of supercoiled pBR322 plasmid DNA at 10 to 50 uM
[5] = test system: HeLa; test: Induction of apoptosis in human HeLa cells assessed as DNA fragmentation at 100 uM after 24 hrs; type: functional, cell-based
How it was run: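 HeLa cells (5 · 10⁵) incubated 24 h at 37 °C, medium replaced, test agent added; solvent-only controls. After 24 h, DNA extracted, dissolved in TE (10 mM Tris pH 8, 1 mM EDTA), run on 1% agarose, ethidium bromide-stained and imaged under UV; cisplatin as positive control.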

[6] = species on record: Homo sapiens; test: Inhibition of human recombinant topoisomerase 2 assessed as relaxation of supercoiled pBR322 plasmid DNA at 50 uM

| Compound | IC50 [1] [µM] | IC50 [2] [µM] | IC50 [3] [µM] | Activity [4] | Activity [6] | Activity [5] |
| --- | --- | --- | --- | --- | --- | --- |
| COc1cc(NS(C)(=O)=O)ccc1Nc1c2ccccc2nc2ccccc12 [AMSACRINE] | 0.0051 | 0.012 | – | – | – | – |
| Cn1cc2c3c1C(=O)C(NCCc1c[nH]c4ccc(O)cc14)=CC3=NCC2 | – | – | > 40 | – | – | – |
| COc1cc2c3c(cn(C)c3c1OC)CCN2 | – | – | > 60 | – | – | – |
| COc1cc2c3c(c[nH]c3c1OC)CCN2C=O | – | – | > 60 | – | – | – |
| Cn1cc2c3c1C(=O)C(NCc1ccccc1)=CC3=NCC2 | – | – | > 40 | – | – | – |
| COc1ccc(CCNC2=CC3=NCCc4cn(C)c(c43)C2=O)cc1 | – | – | > 40 | – | – | – |
| COc1cc2c3c(cn(C=O)c3c1OC)CCN2C=O | – | – | > 60 | – | – | – |
| COc1cc2c3c(cn(C)c3c1OC)CCN2C=O | – | – | > 60 | – | – | – |

More lines, in order of falling IC50 [3], values ahead:

| IC50 [1] [µM] | IC50 [2] [µM] | IC50 [3] [µM] | Activity [4] | Activity [6] | Compound | Activity [5] |
| --- | --- | --- | --- | --- | --- | --- |
| – | – | 23 | – | – | C[C@H](NC1=CC2=NCCc3cn(C)c(c32)C1=O)c1ccccc1 | – |
| 6.9 | 4.9 | 10.8 | – | – | Cn1cc2c3c1C(=O)C(NCCc1ccc(O)cc1)=CC3=NCC2 [MAKALUVAMINE K] | Active |
| > 20 | > 20 | 9 | – | – | COC1=CC2=NCCc3cn(C)c(c32)C1=O | – |
| – | – | 8.8 | – | – | COc1ccc2[nH]cc(CCNC3=CC4=NCCc5cn(C)c(c54)C3=O)c2c1 | – |
| > 20 | > 20 | 7.7 | – | – | COc1cc2c3c(c1OC)N(C=O)C(OC)C3CCN2C=O (stereo not drawn) | – |
| 3.1 | 5.5 | 6.2 | – | – | Cn1cc2c3c1C(=O)C1=C(C3=NCC2)C2(C=CC(=O)C=C2)CCN1 | Active |
| > 20 | > 20 | 5.5 | – | – | Cn1cc2c3c1C(=O)C(NCCc1c[nH]c4ccc(F)cc14)=CC3=NCC2 | – |
| 7.8 | 4.1 | 2.12 | – | Active | Cn1cc2c3c1C(=O)C(NCCc1c[nH]c4ccccc14)=CC3=NCC2 | Active |
| 2.7 | 1.9 | 0.96 | Active | – | Cn1cc2c3c1C(=O)C1=C(NCCS1)C3=NCC2 | – |
| – | – | 0.028 | – | – | COc1cccc2c1C(=O)c1c(O)c3c(c(O)c1C2=O)C[C@@](O)(C(=O)CO)C[C@@H]3O[C@H]1C[C@H](N)[C@H](O)[C@H](C)O1 [DOXORUBICIN] | – |
